The record followed here is ChEMBL document CHEMBL3232960, “Synthesis of novel 1,2,3-triazole/isoxazole functionalized 2H-Chromene derivatives and their cytotoxic activity” (Bioorg Med Chem Lett, 2014).

What all share (format): functional, cell-based
One test deals with HeLa. In words: Cytotoxicity against human HeLa cells assessed as growth inhibition after 24 hrs by MTT assay. The gist of the method:
(§1)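 Exponentially growing cells (A549 lung CCL-185, DU145 prostate HTB-81, HeLa cervical CCL-2, MCF7 breast HTB-22) exposed to a range of compound concentrations for 24 h; viability read by MTT. 5-Fluorouracil served as positive control. IC50 taken as concentration giving 50% drop in cell number versus untreated control cultures.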

A further test concerns A549. Briefly: Cytotoxicity against human A549 cells assessed as growth inhibition after 24 hrs by MTT assay. To be noted: A549, 24 h. The gist of the method: as §1
A further test relates to DU-145. Briefly: Cytotoxicity against human DU145 cells assessed as growth inhibition after 24 hrs by MTT assay. The following applies: DU-145, 24 h. The gist of the method:
as §1
A general note: Formazan colour is commonly taken as a measure of viable cells.

The next test relates to MCF7. In words: Cytotoxicity against human MCF7 cells assessed as growth inhibition after 24 hrs by MTT assay. The following applies: MCF7, 24 h. In short, it runs like this: as §1

In general, IC50 refers to the concentration that gives 50% inhibition. For the molecule `CCOC(=O)C1=Cc2ccccc2OC1(OCc1cc(-c2ccc(F)cc2F)no1)C(F)(F)F` (stereo unspecified), the IC50 in the test with HeLa, with A549, with DU-145 and in the test on MCF7 was above 150 µM in each case.

Turning to `CCOC(=O)C1=Cc2ccccc2OC1(OCc1cn(-c2ccc(C)cc2)nn1)C(F)(F)F` (stereo unspecified), the IC50 in the test with HeLa stood at 25.1 µM; in the test on A549 it was 19.7 µM; in the test on DU-145, 30.2 µM; with MCF7 it was 26.7 µM.

Regarding `CCOC(=O)C1=Cc2ccccc2OC1(OCc1cn(CC(=O)Nc2cccc(F)c2)nn1)C(F)(F)F` (stereo unspecified), the IC50 in the test on HeLa, with A549, with DU-145 and in the test on MCF7 was above 150 µM in each case.

For the molecule `CCOC(=O)C1=Cc2ccccc2OC1(OCc1cc(-c2ccc(Br)cc2)no1)C(F)(F)F` (stereo unspecified), the IC50 is 52.3 µM in the test on HeLa, above 150 µM in the test with A549, 71.7 µM in the test on DU-145 and above 150 µM in the test with MCF7.

Consider `CCOC(=O)C1=Cc2ccccc2OC1(OCc1cn(CC(=O)Nc2ccccc2F)nn1)C(F)(F)F` (stereo unspecified), for which the IC50 in the test on HeLa is 49.9 µM; in the test on A549 it was 50.1 µM; in the test with DU-145 it was 33.9 µM; in the test with MCF7, 42.1 µM.

In the case of `CCOC(=O)C1=Cc2ccccc2OC1(OCc1cn(CC(=O)Nc2ccc(OC)cc2)nn1)C(F)(F)F` (stereo unspecified), the IC50 worked out at 31.9 µM in the test on HeLa, 29.4 µM with A549, 32.7 µM with DU-145 and 28.1 µM with MCF7.

As to `COc1ccc(-c2cc(COC3(C(F)(F)F)Oc4ccccc4C=C3C(=O)O)on2)cc1` (stereo unspecified), the IC50 is above 150 µM in the test with HeLa, 36.2 µM with A549, 42 µM in the test with DU-145 and 35.2 µM in the test with MCF7.

For `CCOC(=O)C1=Cc2ccccc2OC1(OCc1cn(-c2ccc(F)cc2)nn1)C(F)(F)F` (stereo unspecified), the IC50 in the test on HeLa came to 8.4 µM; with A549, 7.3 µM; in the test on DU-145, 8.9 µM; in the test on MCF7, 9.1 µM.

As to `CCOC(=O)C1=Cc2ccccc2OC1(OCc1cn(CC(=O)Nc2ccc(C)cc2)nn1)C(F)(F)F` (stereo unspecified), the IC50 is 67.4 µM in the test with HeLa, 54.3 µM in the test on A549, above 150 µM in the test on DU-145 and above 150 µM in the test with MCF7.

As to `CCOC(=O)C1=Cc2ccccc2OC1(OCc1cn(-c2ccc([N+](=O)[O-])cc2)nn1)C(F)(F)F` (stereo unspecified), the IC50 in the test on HeLa, with A549, in the test with DU-145 and in the test on MCF7 was above 150 µM throughout.

In the case of `CCOC(=O)C1=Cc2ccccc2OC1(OCc1cc(-c2ccc(Cl)cc2)no1)C(F)(F)F` (stereo unspecified), the IC50 was 12.3 µM with HeLa, 19.1 µM with A549, 18.2 µM in the test on DU-145 and 18.2 µM with MCF7.

Turning to `CCOC(=O)C1=Cc2ccccc2OC1(OCc1cn(CC(=O)NC2CCCCC2)nn1)C(F)(F)F` (stereo unspecified), the 50% inhibitory concentration (IC50) in the test on HeLa was determined as 11.4 µM; in the test with A549, 9.9 µM; in the test on DU-145, 10.2 µM; in the test on MCF7 it was 12.1 µM.

In the case of `O=C(O)C1=Cc2ccccc2OC1(OCc1cc(-c2ccc([N+](=O)[O-])cc2)no1)C(F)(F)F` (stereo unspecified), the IC50 in the test on HeLa was above 150 µM; in the test with A549, above 150 µM; in the test with DU-145, 100 µM; with MCF7, above 150 µM.

`O=C(O)C1=Cc2ccccc2OC1(OCc1cc(-c2ccc3ccccc3c2)no1)C(F)(F)F` (stereo unspecified): the IC50 in the test with HeLa is above 150 µM; in the test on A549, above 150 µM; in the test with DU-145, 140 µM; with MCF7 it was above 150 µM.

Take `O=C(O)C1=Cc2ccccc2OC1(OCc1cc(-c2ccc(F)cc2)no1)C(F)(F)F` (stereo unspecified): the 50% inhibitory concentration (IC50) in the test with HeLa is above 150 µM; with A549 it was above 150 µM; in the test on DU-145 it was 168 µM; in the test on MCF7, 64.2 µM.

Consider `CCOC(=O)C1=Cc2ccccc2OC1(OCc1cc(-c2cccc(C(F)(F)F)c2)no1)C(F)(F)F` (stereo unspecified), for which the IC50 in the test on HeLa amounted to 21.4 µM; in the test with A549, 48.6 µM; in the test with DU-145 it was 57.3 µM; in the test with MCF7, 22.1 µM.

For the molecule `CCOC(=O)C1=Cc2ccccc2OC1(OCc1cc(-c2ccc([N+](=O)[O-])cc2)no1)C(F)(F)F` (stereo unspecified), the IC50 in the test with HeLa, in the test with A549, in the test on DU-145 and in the test with MCF7 was above 150 µM each time.

For the molecule `CCOC(=O)C1=Cc2ccccc2OC1(OCc1cc(-c2ccc(F)cc2)no1)C(F)(F)F` (stereo unspecified), the IC50 is 42.3 µM with HeLa, 35.5 µM in the test with A549, 53.5 µM with DU-145 and 48.2 µM in the test with MCF7.

Take `CCOC(=O)C1=Cc2ccccc2OC1(OCc1cc(-c2ccc(C)cc2)no1)C(F)(F)F` (stereo unspecified): the IC50 in the test on HeLa, in the test on A549, in the test with DU-145 and with MCF7 was above 150 µM in each case.

Take `CCOC(=O)C1=Cc2ccccc2OC1(OCc1cn(-c2cccc(OC)c2)nn1)C(F)(F)F` (stereo unspecified): the IC50 in the test on HeLa, in the test with A549, in the test with DU-145 and in the test on MCF7 was above 150 µM in each case.

Turning to `CCOC(=O)C1=Cc2ccccc2OC1(OCc1cn(CC(=O)Nc2ccc(I)cc2Cl)nn1)C(F)(F)F` (stereo unspecified), the 50% inhibitory concentration (IC50) in the test on HeLa was 26.1 µM; in the test on A549 it was 22.3 µM; in the test on DU-145 it was 24.4 µM; in the test with MCF7, 28.1 µM.

Turning to `CCOC(=O)C1=Cc2ccccc2OC1(OCc1cc(-c2ccc(OC)cc2)no1)C(F)(F)F` (stereo unspecified), the half-inhibitory concentration (IC50) with HeLa, in the test on A549, with DU-145 and with MCF7 was above 150 µM in each case.

For `Cc1ccc(-c2cc(COC3(C(F)(F)F)Oc4ccccc4C=C3C(=O)O)on2)cc1` (stereo unspecified), the IC50 came to 33.4 µM with HeLa, 51.2 µM with A549, 41.4 µM with DU-145 and 30.1 µM in the test on MCF7.

As to `CCOC(=O)C1=Cc2ccccc2OC1(OCc1cn(-c2ccc(F)c([N+](=O)[O-])c2)nn1)C(F)(F)F` (stereo unspecified), the IC50 was found to be 15.6 µM with HeLa, 11.9 µM with A549, 13.2 µM in the test with DU-145 and 16.2 µM with MCF7.

On to `CCOC(=O)C1=Cc2ccccc2OC1(OCc1cn(-c2ccccc2)nn1)C(F)(F)F` (stereo unspecified), for which the IC50 with HeLa, with A549, in the test with DU-145 and in the test with MCF7 was above 150 µM each time.

As for `CCOC(=O)C1=Cc2ccccc2OC1(OCc1cn(CC(=O)Nc2cccc(Cl)c2)nn1)C(F)(F)F` (stereo unspecified), the half-maximal inhibitory concentration (IC50) was 12.3 µM in the test on HeLa, 12.8 µM in the test with A549, 10.1 µM with DU-145 and 11.6 µM in the test on MCF7.

`O=c1[nH]cc(F)c(=O)[nH]1` [FLUOROURACIL]: the IC50 amounted to 1.8 µM with HeLa, 1.9 µM in the test with A549, 1.9 µM in the test with DU-145 and 1.8 µM in the test with MCF7.

Turning to `CCOC(=O)C1=Cc2ccccc2OC1(OCc1cc(-c2ccc3ccccc3c2)no1)C(F)(F)F` (stereo unspecified), the IC50 with HeLa was above 150 µM; with A549, above 150 µM; in the test with DU-145, 71.8 µM; in the test on MCF7, 65.4 µM.

With `CCOC(=O)C1=Cc2ccccc2OC1(OCc1cn(-c2cccc(C(F)(F)F)c2)nn1)C(F)(F)F` (stereo unspecified), the IC50 in the test with HeLa, in the test on A549, in the test with DU-145 and in the test on MCF7 was above 150 µM each time.

`CCOC(=O)C1=Cc2ccccc2OC1(OCc1cn(CC(=O)Nc2ccccc2Br)nn1)C(F)(F)F` (stereo unspecified): the IC50 with HeLa, in the test with A549, in the test with DU-145 and in the test with MCF7 was above 150 µM throughout.

With `O=C(O)C1=Cc2ccccc2OC1(OCc1cc(-c2ccc(F)cc2F)no1)C(F)(F)F` (stereo unspecified), the IC50 in the test on HeLa, with A549, in the test with DU-145 and with MCF7 was above 150 µM each time.

In the case of `CCCCCCCCn1cc(COC2(C(F)(F)F)Oc3ccccc3C=C2C(=O)OCC)nn1` (stereo unspecified), the IC50 in the test with HeLa, in the test with A549, in the test on DU-145 and in the test with MCF7 was above 150 µM each time.

As for `CCOC(=O)C1=Cc2ccccc2OC1(OCc1cn(-c2ccc(F)c(Cl)c2)nn1)C(F)(F)F` (stereo unspecified), the IC50 with HeLa is 22.7 µM; in the test with A549 it was 26.3 µM; in the test on DU-145 it was 21.5 µM; with MCF7, 25.3 µM.

Take `O=C(O)C1=Cc2ccccc2OC1(OCc1cc(-c2cccc(C(F)(F)F)c2)no1)C(F)(F)F` (stereo unspecified): the half-maximal inhibitory concentration (IC50) was above 150 µM with HeLa, above 150 µM in the test on A549, 155 µM in the test on DU-145 and above 150 µM in the test on MCF7.
